Several values for one entry are separate records, joined by “and”; a condition that tells them apart may be missing. Identical values can stand only once.
How the values were obtained:
J774 macrophages = test: J774 macrophage toxicity assay; format: cell-based, mouse; conditions: for IC50: Mus musculus, J774, read-out: IC50 against J774 macrophages
[1] = molecular target: recombinant L. donovani CYP51 (Leishmania donovani, UniProt A0A3S7WRS7); test: Fluorescence-based L. donovani CYP51 inhibition assay; format: biochemical
L. donovani CYP51 = L. donovani CYP51 ligand binding spectra; parameters: species or system Leishmania donovani; conditions: titration of CYP51; absorbance maximum 431 nm, minimum 412–413 nm
Procedure, shortened: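 Purified N-terminally truncated L. donovani CYP51 (CYP51-32c, His-tagged; purity by SDS-PAGE/anti-His Western blot, CO-difference spectra) at 0.5 µM, titrated in 30 mM potassium phosphate pH 7.4 with 0.1 mM EDTA and 20% glycerol. […], and sample-minus-reference difference spectra were recorded.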

recombinant human CYP3A4 = recombinant human CYP3A4 (Homo sapiens, UniProt P08684); test: Inhibition of recombinant human CYP3A4; format: in vitro ADME
[2] = tested on: intracellular L. donovani; test: L. donovani-infected macrophage assay; format: cell-based, Leishmania donovani; conditions: for IC50: read-out: IC50 against L. donovani
[3] = Microsomal stability, human liver microsomes; format: in vitro ADME; conditions: for remaining at 1 h, 3 μM: human, liver microsomes
HepG2 cells = test: HepG2 toxicity assay; format: cell-based; conditions: for IC50: Homo sapiens, HepG2, 72 h, read-out: IC50 against HepG2
[4] = Microsomal stability, mouse liver microsomes; format: in vitro ADME; conditions: for remaining at 1 h, 3 μM: mouse, liver microsomes
[5] = tested on: L. donovani-infected female BALB/c mice; test: Murine visceral leishmaniasis model; format: in vivo; conditions: for Reduction in liver parasitemia: three days after final dose
Procedure, shortened: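 Female BALB/c mice infected with L. donovani; groups of four. Dosing by oral gavage for 5 consecutive days, starting one week post-infection. Test compound was given at 75 or 37.5 mg/kg/day in 50% PEG400/50% water. Reference drug miltefosine was given at 10 mg/kg/day in water. The vehicle control group received PEG-400. Liver parasitemia was determined three days after the final dose, reported as percent reduction (mean ± S.E.M.).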

[6] = Leishmania donovani, Macrophage
[7] = substrate 3 μM, LC-MS detection

Chain of recombinant human CYP3A4 (P08684 whole entry): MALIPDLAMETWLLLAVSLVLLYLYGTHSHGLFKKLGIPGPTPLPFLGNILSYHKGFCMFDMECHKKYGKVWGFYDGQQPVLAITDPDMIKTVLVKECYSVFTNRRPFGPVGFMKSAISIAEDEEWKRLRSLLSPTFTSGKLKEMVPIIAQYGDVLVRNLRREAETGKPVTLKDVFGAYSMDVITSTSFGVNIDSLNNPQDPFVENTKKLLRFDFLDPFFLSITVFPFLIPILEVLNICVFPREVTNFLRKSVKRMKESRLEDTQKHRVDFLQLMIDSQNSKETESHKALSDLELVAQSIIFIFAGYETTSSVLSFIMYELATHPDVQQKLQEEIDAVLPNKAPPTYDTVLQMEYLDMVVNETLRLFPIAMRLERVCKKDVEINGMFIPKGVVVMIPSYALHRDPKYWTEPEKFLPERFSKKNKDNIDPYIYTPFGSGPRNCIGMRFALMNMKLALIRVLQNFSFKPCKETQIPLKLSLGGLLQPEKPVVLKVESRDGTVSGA

N=C(Nc1ccc(OCCCCCCCCn2ccnc2)cc1)c1ccccn1 [Compound 9h, N-(4-((8-(1H-imidazol-1-yl)octyl)oxy)phenyl) picolinimidamide]
IC50 (J774 macrophages): 11 ± 1 µM
IC50 [1]: 0.36 ± 0.03 µM
CYP51 binding spectrum type (L. donovani CYP51): typical Type II binding spectra
IC50 (recombinant human CYP3A4): 0.047 ± 0.003 µM
IC50 [2, 6]: 1 µM
remaining at 1 h, 3 μM [3]: 100%
Degradation by human liver microsomes (in words) ([3]; over a period of one hour, substrate 3 μM): not degraded
IC50 (HepG2 cells): 12 ± 3 µM

N=C(Nc1ccc(OCCCCCCCCn2ccnc2)c(Cl)c1)c1ccccn1 [Compound 9i, N-(4-((8-(1H-imidazol-1-yl)octyl)oxy)-3-chlorophenyl) picolinimidamide]
IC50 (J774 macrophages): 6.8 ± 0.7 µM
IC50 [1]: 0.18 ± 0.01 µM
Fold more potent as inhibitor of L. donovani CYP51 compared to 9h ([1]; compared to 9h): about 2 fold
IC50 [2, 6]: 1.3 ± 0.2 µM
IC50 (HepG2 cells): 7.7 ± 1.5 µM

N=C(Nc1ccc(OCCCCCCCCn2ccnc2)cc1Cl)c1ccccn1 [Compound 9j, N-(4-((8-(1H-imidazol-1-yl)octyl)oxy)-2-chlorophenyl) picolinimidamide]
IC50 (J774 macrophages): 8.6 ± 1.2 µM
IC50 [1]: 0.15 ± 0.01 µM
Fold more potent as inhibitor of L. donovani CYP51 compared to 9h ([1]; compared to 9h): about 2 fold
IC50 [2, 6]: 2.1 ± 0.2 µM
IC50 (HepG2 cells): 8.6 ± 1.2 µM

N=C(Nc1ccc(OCCCCCCCCn2cncn2)cc1)c1ccccn1 [Compound 9k, N-(4-((8-(1H-1,2,4-triazol-1-yl)octyl)oxy)phenyl) picolinimidamide]
IC50 (J774 macrophages): 36 ± 1 µM
IC50 [1]: 1.9 ± 0.1 µM
inhibition at 12.5 µM ([2]; Leishmania donovani, Macrophage, read-out: Inhibition of parasitemia at 12.5 μM, 12.5 μM, intracellular L. donovani, mean ± S.E.M., n=3): ~50%
Decrease in potency against intracellular L. donovani compared with 9h ([2]; compared with 9h): > 10 fold
IC50 (HepG2 cells): 32 ± 5 µM

N=C(Nc1ccc(OCCCCCCCCCCn2ccnc2)cc1)c1ccccn1 [Compound 9l, N-(4-((10-(1H-imidazol-1-yl)decyl)oxy)phenyl) picolinimidamide]
IC50 (J774 macrophages): 4.9 ± 0.9 µM
IC50 [1]: 0.22 ± 0.01 µM
IC50 [2, 6]: 1.4 ± 0.2 µM
Human liver microsome t1/2 [3, 7]: 0.95 h
IC50 (HepG2 cells): 6.9 ± 1 µM
Mouse liver microsome t1/2 [4, 7]: 1.13 h

N=C(Nc1ccc(OCCCCCCCCn2cccc2)cc1)c1ccccn1 [Compound 9m, N-(4-((8-(1H-pyrrol-1-yl)octyl)oxy)phenyl) picolinimidamide]
IC50 (J774 macrophages): 11 ± 1 µM
IC50 [1]: 14 ± 1 µM
Fold less active as a CYP51 inhibitor than 9h ([1]; compared to 9h): 39 fold
IC50 [2, 6]: 1.7 ± 0.3 µM
IC50 (HepG2 cells): 13 ± 2 µM

N=C(Nc1ccc(OCCCCCCCCn2ccnc2)cc1)c1ccccc1 [Compound 9n, N-(4-((8-(1H-imidazol-1-yl)octyl)oxy)phenyl)benzimidamide]
IC50 (J774 macrophages): 0.48 ± 0.02 µM
Increase in potency against J774 cells compared to 9h (J774 macrophages; compared to 9h): 22 fold
IC50 [1]: 0.34 ± 0.01 µM
IC50 [2, 6]: 1.2 ± 0.1 µM
IC50 (HepG2 cells): 4.9 ± 1 µM
Increase in HepG2 activity compared to 9h (HepG2 cells; compared to 9h): 2.4 fold

COc1cc(NC(=N)c2ccccn2)ccc1OCCCCCCCCn1ccnc1 [Compound 17a, N-(4-((8-(1H-imidazol-1-yl)octyl)oxy)3-methoxyphenyl) picolinimidamide]
IC50 (J774 macrophages): 16 ± 1 µM
IC50 [1]: 0.57 ± 0.01 µM
IC50 [2, 6]: 2.2 ± 0.3 µM
remaining at 1 h, 3 μM [3]: 100%
IC50 (HepG2 cells): 23 ± 2 µM
remaining at 1 h, 3 μM [4]: 100%

CCOc1cc(NC(=N)c2ccccn2)ccc1OCCCCCCCCn1ccnc1 [Compound 17b, N-(4-((8-(1H-imidazol-1-yl)octyl)oxy)3-ethoxyphenyl) picolinimidamide]
IC50 (J774 macrophages): 9 ± 1.3 µM
IC50 [1]: 0.53 ± 0.02 µM
IC50 [2, 6]: 1.9 ± 0.3 µM
IC50 (HepG2 cells): 13 µM

CC(C)Oc1cc(NC(=N)c2ccccn2)ccc1OCCCCCCCCn1ccnc1 [Compound 17c, N-(4-((8-(1H-imidazol-1-yl)octyl)oxy)3-isopropoxyphenyl) picolinimidamide]
IC50 (J774 macrophages): 7.8 ± 0.3 µM
IC50 [1]: 0.29 ± 0.01 µM
IC50 [2, 6]: 0.97 ± 0.07 µM
remaining at 1 h, 3 μM [3]: > 80%
IC50 (HepG2 cells): 18 ± 1 µM
remaining at 1 h, 3 μM [4]: 100%

COc1cc(OCCCCCCCCn2ccnc2)ccc1NC(=N)c1ccccn1 [Compound 24a, N-(4-((8-(1H-imidazol-1-yl)octyl)oxy)-2-methoxyphenyl) picolinimidamide]
IC50 (J774 macrophages): 9.3 ± 0.5 µM
IC50 [1]: 0.36 ± 0.01 µM
IC50 [2, 6]: 1.5 ± 0.4 µM
remaining at 1 h, 3 μM [3]: > 80%
IC50 (HepG2 cells): 16 ± 2 µM
remaining at 1 h, 3 μM [4]: > 80%

CCOc1cc(OCCCCCCCCn2ccnc2)ccc1NC(=N)c1ccccn1 [Compound 24b, N-(4-((8-(1H-imidazol-1-yl)octyl)oxy)-2-ethoxyphenyl) picolinimidamide]
IC50 (J774 macrophages): 6.8 ± 0.1 µM
IC50 [1]: 0.34 ± 0.01 µM
IC50 [2, 6]: 0.73 ± 0.15 µM
remaining at 1 h, 3 μM [3]: > 80%
IC50 (HepG2 cells): 12 ± 2 µM
remaining at 1 h, 3 μM [4]: 100%

CC(C)Oc1cc(OCCCCCCCCn2ccnc2)ccc1NC(=N)c1ccccn1 [Compound 24c, N-(4-((8-(1H-imidazol-1-yl)octyl)oxy)-2-isopropoxyphenyl) picolinimidamide]
Selectivity index (IC50 vs. mammalian cell line/IC50 vs. L. donovani) (J774 macrophages; J774 macrophages vs. intracellular L. donovani): 13
IC50 (J774 macrophages): 6.8 ± 0.2 µM
Reduction in liver parasitemia ([5]; 37.5 mg/kg/day × 5 p.o.): 17 ± 5%
Reduction in liver parasitemia ([5]; 75 mg/kg/day × 5 p.o., mean ± S.E.M.): 33% and 33 ± 7%
IC50 [1]: 0.33 ± 0.01 µM
CYP51 binding spectrum type (L. donovani CYP51): typical Type II binding spectra
IC50 (recombinant human CYP3A4): 0.08 ± 0.009 µM
IC50 [2, 6]: 0.53 ± 0.05 µM
Selectivity index (IC50 vs. mammalian cell line/IC50 vs. L. donovani) (HepG2 cells; HepG2 cells vs. intracellular L. donovani): 23
IC50 (HepG2 cells): 12 ± 2 µM

CCCCCCCCCCCCCCCCOP(=O)([O-])OCC[N+](C)(C)C [Miltefosine, miltefosine, reference compound]
Reduction of liver infection ([5]; 10 mg/kg/day × 5 p.o.): 95 ± 2%

Source: article PMC8553517 (ACS infectious diseases, 2021)
